Compounds with a hit are over-represented: about 6.8% of the library has one in this group of screens.
HSF1 activator: increases HSF-1 driven luciferase reporter signal | NIH3T3-HGL HSF-1 luciferase reporter, MG132, 8 h; 100% = twice DMSO control signal | activation, % at 9 µM | 300,000 tested, 1.7% active;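 active means mean replicate activation of at least 50% with a set share of replicates each reaching 50%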
HCV core dimer: blocks dimerization of HCV core protein | TR-FRET GST/Flag-core106 dimerization, 1536-well | inhibition, % at 5 µM | 300,000 tested, 0.33% active;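 active means inhibition above the mean of all tested compounds plus 3 SD, set per screening campaign, cut at about 45% in these data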
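Assay system: GST-tagged and Flag-tagged HCV core protein residues 1-106 / Times: compound-protein-antibody incubation 4 h at 22.5 °C / Signal: time-resolved FRET, ex 340 nm, em 617 and 671 nm / Evaluation: % inhibition based on acceptor/donor emission ratio / Benchmarks: wells lacking GST-core106 and wells with excess unlabelled core106 / Repeats: singlicate, one well per compound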
HSF1 inh: HSF1 inhibition; 300,000 tested, 0.77% active; NIH3T3-HGL HSE-luciferase, MG132-induced, luminescence 8 h; active compounds read low; AID 2098; activity change, negative = inhibition, % at 7.5 µM (by protocol);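 active means more than half of replicate wells show activity change below -50%, luminescence cut by over half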;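 further: luciferase reports HSF-1 transcriptional activity via heat shock element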
ALR inh: inhibitors of human sulfhydryl oxidase ALR; purified ALR, DTT oxidation, H2O2 HRP-luminol luminescence; inhibition, % (concentration not given with the values); 290,000 tested, 3.8% active; AID 485317;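 active means mean replicate inhibition above about 79%, with every replicate also reaching it, limit read from the data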
Target sequence (P55789 whole entry, looked up): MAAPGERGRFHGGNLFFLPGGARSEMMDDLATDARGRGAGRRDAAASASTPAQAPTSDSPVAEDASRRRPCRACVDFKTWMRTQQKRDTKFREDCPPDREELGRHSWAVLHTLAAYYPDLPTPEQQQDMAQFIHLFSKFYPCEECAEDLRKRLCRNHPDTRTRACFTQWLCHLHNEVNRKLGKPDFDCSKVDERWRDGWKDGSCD
AI-2 QS mod: modulators of Vibrio harveyi AI-2 quorum sensing system; Vibrio harveyi JMH597 AI-2 luminescence/OD600 ratio, 9 h; active compounds read low; strain lacks LuxN and CqsS sensors; 0 = neutral-control median; activity change, % at 7.5 µM; 300,000 tested, 0.4% active; AID 2094; in the data active means activity change below about -75%, passing the limit was not always enough;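 further: luminescence divided by OD600 gain over 9 h not by final OD600 alone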
PHOSPHO1 inh: PHOSPHO1 (human) inhibition. Q8TCT1. recombinant PHOSPHO1, absorbance phosphatase assay. inhibition, % at 13.3 µM. 290,000 tested, 1.1% active; in the data active means inhibition above about 60%
Target sequence (Q8TCT1 whole entry, looked up): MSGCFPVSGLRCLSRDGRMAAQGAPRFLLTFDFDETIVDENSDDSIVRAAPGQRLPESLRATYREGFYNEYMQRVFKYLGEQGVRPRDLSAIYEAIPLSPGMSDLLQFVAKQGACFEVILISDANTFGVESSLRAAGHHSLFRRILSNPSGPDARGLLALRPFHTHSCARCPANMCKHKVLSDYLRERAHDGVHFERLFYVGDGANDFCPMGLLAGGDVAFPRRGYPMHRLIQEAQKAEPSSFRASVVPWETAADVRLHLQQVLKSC
Large screens that a line does not name were inactive.

CC(C)(C)OC(=O)NCCCC1=CC2=CC(=O)C(C)(O)C(=O)C2=CO1 (stereo not given)	none (no result: ALR inh, PHOSPHO1 inh)
Cc1cc(C)c(NC(=O)c2ccc3c(c2)C(=O)N(Cc2cccnc2)C3=O)c(C)c1	none
CC(C)NC(=S)N/N=C/c1ccc2c(c1)OCCO2	none
CC(=O)c1cccc(NC(=S)NC(=O)c2ccc(C)cc2Cl)c1	none
COc1ccc(-c2noc3c2-c2nc(-c4ccccc4F)sc2CC3)cc1	none
Cc1ccc(NC(=O)CCc2nnc3ccc(NCc4ccco4)nn23)cc1	none
CCCCC/C=C\C/C=C\C/C=C\C/C=C\CCCC(=O)O	ALR inh 97 (no result: HSF1 activator, HSF1 inh, AI-2 QS mod, PHOSPHO1 inh)
COC(=O)c1ccccc1NC(=S)NC(=O)c1ccccc1C	ALR inh 97.4
CCOC(=O)CSc1nc2sc3c(c2c(=O)n1-c1ccccc1)CCN(C(C)C)C3	ALR inh 100
CCOc1c2ccc(C(=O)NCc3ccco3)cc2nn1CC	none
COC(=O)C1CCN(C(=O)c2sc3nc(-c4ccccc4)cn3c2C)CC1	HSF1 inh -72
O=C(N/N=C/c1c[nH]c2ccccc12)c1cc(-c2ccc3ccccc3c2)n[nH]1	AI-2 QS mod -78.7
O=C(Cc1nc2ccccc2[nH]1)c1cccc([N+](=O)[O-])c1	none
NC(=O)c1c(NC(=S)Nc2ccc(F)cc2)sc2c1CCCC2	ALR inh 89.9
O=C(NCc1ccccn1)c1cccc([N+](=O)[O-])c1	HSF1 activator 62
CCOC(=O)CSc1nc2sc3c(c2c(=O)n1-c1ccc(C)cc1)CCN(C)C3	ALR inh 99 (no result: HCV core dimer)
C[C@H](N)c1nnc(SCC(=O)c2ccc(Cl)cc2)o1	none (no result: ALR inh)
CCn1nc(C(=O)OCC(=O)NCCN2C(=O)CSC2=O)c2ccccc2c1=O	PHOSPHO1 inh 72
S=C(NCc1cccc(Cl)c1)NCc1ccco1	none (no result: HCV core dimer)
CCOc1ccc(NC2c3ccccc3C(=O)N2Cc2ccc3c(c2)OCO3)cc1 (stereo not given)	none (no result: ALR inh)
COc1cccc(CNc2nc3ccccc3n2CCN2CCCCC2)c1	ALR inh 99
CC(=O)N(C)c1ccc(OCC(O)Cn2c3ccc(Cl)cc3c3cc(Cl)ccc32)cc1 (stereo not given)	HSF1 activator 59
COC(=O)[C@H](CCSC)NC(=O)Nc1ccc(S(N)(=O)=O)cc1	none
CCOC(=O)c1cnc2ccc(C)cc2c1Nc1ccc(N2CCOCC2)cc1	ALR inh 98
Cc1ccc([N+](=O)[O-])cc1NC(=O)c1c(-c2ccccc2)noc1C	none
COc1ccc(C(CC(=O)NCc2ccccc2)Sc2n[nH]c(-c3ccc(Cl)cc3)n2)cc1 (stereo not given)	none
COc1ccccc1Nc1nc(N)nc(CSc2nc(C)cc(C)n2)n1	none
CC1=C([N+](=O)[O-])C(c2ccc3c(c2)OCO3)N(C)C(=O)N1C (stereo not given)	none (no result: AI-2 QS mod)
Cc1noc(/C=C/N(C)C)c1S(=O)(=O)N1CCN(c2ccc(F)cc2)CC1	HSF1 inh -62
COc1ccc(CCNC(=O)c2cc3c(=O)n4cccc(C)c4nc3n(Cc3ccco3)c2=N)cc1OC	HSF1 activator 99, ALR inh 76
Cc1cc(OC(F)F)ccc1NC(=O)Nc1ccc([N+](=O)[O-])cc1	none (no result: ALR inh)
COc1cccc(/C=C/C(=O)NNC(=O)c2ccco2)c1OC	none (no result: HSF1 activator, HCV core dimer, HSF1 inh, AI-2 QS mod, PHOSPHO1 inh)
Clc1cccc(N/N=C(\Cc2nc3ccccc3[nH]2)c2ccccc2)c1	HSF1 activator 70 (no result: ALR inh)
CCC(C)c1c(O)nc(SCc2ccccc2)[nH]c1=O (stereo not given)	ALR inh 99
CCOc1ccccc1NC(=O)c1cccc(N2C(=O)CCC2=O)c1	none
COc1cc2sc3cc(NCCCN4CCOCC4)ccc3c(=O)c2cc1OC	ALR inh 99 (no result: HSF1 activator, HCV core dimer, HSF1 inh, AI-2 QS mod, PHOSPHO1 inh)
O=C(Nc1ccc(-c2n[nH]c(=S)o2)cc1)c1ccccc1Br	ALR inh 86
O=C(NCc1ccco1)c1ccc2c(c1)N(Cc1ccccc1)CCS2	ALR inh 98
CSc1nc(NCC(C)O)c2c3c(sc2n1)CN(C)CC3 (stereo not given)	none (no result: PHOSPHO1 inh)
Cc1cccc(OCC(=O)Nc2cc(NC(=O)COc3cccc(C)c3C)cc(C(=O)O)c2)c1C	ALR inh 80 (no result: PHOSPHO1 inh)
CC1(C)CC(=O)C(=Cc2cn(-c3ccccc3)nc2-c2ccccc2)C(=O)C1	HSF1 activator 147 (no result: PHOSPHO1 inh)
Cc1ccc(S(=O)(=O)c2c(N)n(CCC(C)C)c3nc4ccccc4nc23)cc1	HSF1 activator 108.8
Cc1ccc(N2NC(=O)/C(=C/c3ccc(-c4ccc(Cl)c(C(=O)O)c4)o3)C2=O)cc1	ALR inh 98.6
CNc1sc(C(=O)c2ccc(F)cc2)c(N)c1-c1nc2ccccc2s1	ALR inh 91
c1ccc(-c2nn3c(Cn4nnc5ccccc54)nnc3s2)cc1	PHOSPHO1 inh 69
CCc1ccc(N(C(=O)c2snc(C(N)=O)c2N)C(C(=O)NCCC(C)C)c2c[nH]c3ccccc23)cc1 (stereo not given)	HSF1 activator 56.7
Cc1cc(C(=O)Nc2ccc(S(=O)(=O)N3CCCC3)cc2)no1	PHOSPHO1 inh 62
CCOC(=O)Cn1c(=O)oc2cc(S(=O)(=O)NCCC(C)C)ccc21	HSF1 inh -70
C=CCN1CN(S(=O)(=O)c2cccc(Cl)c2)c2nc3ccccc3nc21	none
CN1CCN(c2ccc(NC(=O)Cc3ccccc3)cc2)CC1	none
C=CC[C@@H](Cc1ccc(F)cc1)C(=O)OC[C@@H]1CCCN1C(=O)[C@@H](CC=C)CC(=O)N[C@H](CO)Cc1ccccc1	none (no result: HSF1 activator, HCV core dimer, HSF1 inh, AI-2 QS mod, PHOSPHO1 inh)
CCOc1cc(N2CCOCC2)c(OCC)cc1NC(=O)c1ccc(S(C)(=O)=O)cc1	none
COc1ccc(Cl)cc1-c1nc(-c2ccc(NC(=O)c3cccs3)cc2)no1	none
CC(C)c1ccc(NS(=O)(=O)c2cccc3cccnc23)cc1	none
CN(C)c1ccc(/C=N/NC(=S)NCc2ccco2)cc1	ALR inh 98
Cc1cccc(N2CCN(Cc3ccoc3)CC2)c1C	none
O=C(O)c1cccc(NC(=O)c2cc(NC(=O)c3ccccc3)cc(NC(=O)c3ccccc3)c2)c1	none (no result: AI-2 QS mod)
Nc1[nH]c(N=NC(=O)c2ccc(F)cc2)c2ccccc12	ALR inh 99
Cc1cnc(C(=O)Nc2ccc(-n3cnnn3)cc2)cn1	none
COC(=O)c1cc(C(=O)Nc2cc(C)on2)cc([N+](=O)[O-])c1	none
O=C(COc1cc(F)ccc1[N+](=O)[O-])NCCN1C(=O)CSC1=O	none (no result: HSF1 activator, HCV core dimer, HSF1 inh, AI-2 QS mod, PHOSPHO1 inh)
Cc1ccc(NC(=O)N2CCc3ccccc32)cc1	HSF1 activator 63
CCN(CC(=O)Nc1ccc2c(c1)OCCO2)C(=O)/C=C/c1ccc(OC)cc1OC	PHOSPHO1 inh 62
CCCc1sc(N)nc1-c1ccc(C)cc1	ALR inh 78
Oc1cc(Nc2cccnc2)cc2cccnc12	ALR inh 90 (no result: HSF1 activator, HCV core dimer, HSF1 inh, AI-2 QS mod, PHOSPHO1 inh)
COc1ccc(S(=O)(=O)N2CCC(Nc3ccccc3Cl)CC2)cc1	PHOSPHO1 inh 61 (no result: HCV core dimer)
CC(=O)c1cn(CC(=O)Nc2ccccc2C)c2ccccc12	HSF1 inh -79.6

High-throughput results (PubChem)
